TRPC6 inhibitor – mouse TRPC6 channel inhibitors, primary screen, cell-based, HEK293, membrane potential dye | Short transient receptor potential channel 6 (Mus musculus), Q61143 | ACh-evoked depolarization; stronger effect = lower value | B-score at 10 µM | 1.1% of 310,000 active;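 active = B-score under library mean minus 3 SD, initial fluorescence not abnormally high, positive integrated signal ratio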;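 also: B-score derived from integrated fluorescence ratio over the kinetic read; more negative B-score means stronger inhibition of depolarization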
TRPC4 block – inhibitors of mouse TRPC4 channel, primary screen, Fluo4 calcium, HEK293 TRPC4beta/mu-opioid cells. AID 2247, 2010. DAMGO-evoked Fluo4 calcium flux; stronger effect = lower value. 0.39% of 300,000 active. B-score at 10 µM;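 active = B-score over 3 SD under the library average, no early fluorescence shift, positive overall ratio signal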
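Assay system: Stable TRPC4beta/mu-opioid receptor HEK293 cells | Reagent: DAMGO in two steps, submaximal then maximal | Compound dosing: Single concentration per test compound | Signal: Fluo4 Ca2+ flux fluorescence | Evaluation: Per-well B score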
TRPC6 activator – mouse TRPC6 channel activators, primary screen, cell-based, HEK293, membrane potential dye; Short transient receptor potential channel 6 (Mus musculus), Q61143; HEK293-TRPC6 membrane potential dye fluorescence; stronger effect = higher value; B-score at 10 µM; 0.13% of 310,000 active; AID 2550, 2010;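 active = B-score of the integrated fluorescence ratio above library mean plus 3 SD, and starting fluorescence ratio within library mean plus 5 SD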;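 also: higher score means more depolarization so channel activation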
TRPC4 PAM – positive allosteric modulators of TRPC4, primary screen, cell-based, mouse TRPC4beta, HEK293 mu-opioid, Fluo-4 calcium | Short transient receptor potential channel 4 (Mus musculus), Q9QUQ5 | DAMGO EC20, Fluo-4 Ca2+ flux; stronger effect = higher value | B-score at 10 µM | 0.42% of 310,000 active | AID 2227, 2009;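 active = B-score of calcium response area above 5 SD of library B-scores, with initial fluorescence ratio within 5 SD of library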;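 also: B-score of integrated fluorescence ratio over time as area under calcium response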
TRPC4 act – activators of mouse TRPC4 channel, primary screen, Fluo4 calcium, HEK293 TRPC4beta/mu-opioid cells | Fluo4 calcium fluorescence; stronger effect = higher value | Short transient receptor potential channel 4 (Mus musculus), Q9QUQ5 | 0.49% of 310,000 active | AID 2237, 2010 | B-score at 10 µM;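 active = B-score above 5 SD of library B-scores, and initial fluorescence ratio not above library mean plus 5 SD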;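 also: positive B-score marks a calcium rise read as TRPC4 activation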
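Incubation: 45 min room-temperature Fluo4 loading, 110 s read / System: HEK293 cells stably co-expressing mouse TRPC4beta and mu-opioid receptor / Signal: Fluo4 fluorescence, kinetic / Control set: buffer (low) and maximal DAMGO (high) / Measure: integrated baseline-normalised fluorescence ratio, converted to per-well B score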
* hit, by the source's call; i = inactive. In the library only some 2.3% were active in any assay of this set; here they are far more common.

SMILES	TRPC6 inhibitor	TRPC4 block	TRPC6 activator	TRPC4 PAM	TRPC4 act
NCCCCCCNS(=O)(=O)c1cccc2c(Cl)cccc12	i	i	i	i	95*
CCCc1c(O)nc(SCCN(CC)CC)[nH]c1=O	i	i	i	i	112*
COc1ccc(/C=N/n2c(SC)nnc2-c2ccccc2)cc1C	i	i	i	34*	i
CCc1c(C)c(C#N)c2nc3ccccc3n2c1NC	i	i	i	i	i
CCc1nnc(NC(=O)c2nc3nc(C)cc(C)n3n2)s1	-5.5*	i	i	i	i
Cc1cccc(Oc2sc(C(=O)c3ccccc3)c(N)c2C#N)c1C	i	i	i	i	i
CCN1C(=O)c2cccc3c(S(=O)(=O)Nc4ccccc4OC)ccc1c23	i	i	i	i	76*
O=C1CSC(c2cccc(F)c2)N1c1c(F)cccc1F (configuration not stated)	i	i	i	i	i
O=C(OC1C2CCC1C1CN(CCc3ccccc3)CC12)c1ccccc1 (configuration not stated)	i	-6*	i	i	i
CCOc1ccccc1C(=O)N(CN1CCCC1=O)c1cccc(Cl)c1	i	i	i	i	46*
CCOC(=O)C1CCN(c2cc3c(cc2NC(=O)c2cc(OC)ccc2Br)n(C)c(=O)n3C)CC1	i	i	i	12*	i
CN(C)CC/C=C1/c2ccccc2Sc2c(O)cc(Cl)cc21	i	i	i	i	i
COc1cccc(NC(=O)c2cccc(S(=O)(=O)N3CCN(Cc4ccccc4)CC3)c2)c1	i	i	i	i	i
CC(C)(CO)NCc1c(OCc2ccc(Cl)cc2)ccc2ccccc12	-6.7*	i	i	i	i
COC(=O)CCCCCN1C(=O)/C(=C\c2ccncc2)SC1=S	i	i	i	10*	i
COC(=O)C1CC(=O)N(Cc2ccccc2)C1 (configuration not stated)	i	i	i	i	i
CC1=C(C(=O)NCc2ccccc2)C(c2cc(Br)cc(Br)c2OC(C)C)NC(=O)N1 (configuration not stated)	i	i	i	17*	i
OC(CNC1CCCc2ccccc21)COc1c(Cl)cccc1Cl (configuration not stated)	i	-5*	i	i	44*
Cc1ccc(S(=O)(=O)c2c(C(=O)c3ccccc3)cnc3cc4c(cc23)OCCO4)cc1	i	i	i	18*	i
CSc1ccccc1OCc1cc(C(=O)N(Cc2nccn2C)C(C)C)no1	i	i	i	i	i
Cc1ccc(CNC(=O)CNC(=O)[C@@H]2Cc3ccccc3CN2C(=O)OC(C)(C)C)cc1	i	i	i	i	i
COc1cccc(-c2nc(CS(=O)(=O)CC(=O)NCCCN3CC(C)CC(C)C3)c(C)o2)c1 (configuration not stated)	i	i	i	i	65*
Cn1c(=O)oc2cc(S(=O)(=O)Nc3ccc(F)cc3)ccc21	i	i	i	i	i
CC(OC(=O)c1cc(=O)[nH]c2ccccc12)C(=O)Nc1ccccc1F (configuration not stated)	i	i	i	i	i
Cc1nc2ccccc2n1CCOc1ccc(F)cc1	i	-6*	i	i	i
SMILES	TRPC6 inhibitor	TRPC4 block	TRPC6 activator	TRPC4 PAM	TRPC4 act
O=c1oc2ccccc2c(O)c1/C=C1\C=Nc2ccccc21	i	i	i	i	85*
COCCN(C(=S)Nc1cccc(C)c1)C(C)c1cccnc1 (configuration not stated)	i	i	i	i	i
Cc1cc(C)cc(N(CCC#N)C(=O)COC(=O)c2ccc(OCc3c(C)noc3C)cc2)c1	i	i	i	i	i
CCN(CC)CCCNC(=O)c1ccc2c(Cl)c3c(nc2c1)CCCC3	i	i	i	i	i
O=C(NCc1ccc(Cl)cc1)C1CCCCN1S(=O)(=O)c1ccccc1 (configuration not stated)	i	i	i	i	i
O=C(Nc1cc(C(F)(F)F)ccc1N1CCOCC1)c1ccccc1	i	i	i	i	i
N[C@@H](Cc1ccccc1)C(=O)N1CCC(C(=O)NCC(=O)NCC(=O)O)CC1	i	i	i	i	i
CCN1CCN(c2cc(C)c3cc(NC(=S)NCCN(C)C)ccc3n2)CC1	i	i	i	i	i
Cc1ccc(OC(=O)CCC(=O)Nc2ccc(S(=O)(=O)Nc3cc(C)on3)cc2)cc1	i	i	i	i	i
Cc1cccc(NC(=S)NCc2ccncc2)c1C	i	i	i	i	i
CCOC(=O)C1(Cc2ccccc2)CCN(Cc2cn[nH]c2-c2ccccc2)CC1	i	i	i	i	126*
O=C(Nc1cccc(C(F)(F)F)c1)c1cccc(NS(=O)(=O)c2ccc(O)c(C(=O)O)c2)c1	i	i	i	22*	i
CCCCCCCCCCn1c2c(c(=N)c3c1CCC3)CCC2	-5*	i	i	i	52*
CC(=O)N1c2ccc(S(=O)(=O)N(C)CC(=O)NCc3ccc(C)cc3)cc2CC1C (configuration not stated)	i	i	i	i	i
O=C(CN1CCCc2ccccc21)Nc1ccc(F)cc1[N+](=O)[O-]	i	i	i	i	i
COC(=O)CSc1nn(-c2ccc(F)cc2)c(=S)s1	i	-5*	i	i	i
Cn1c(Br)nc2c1c(=O)n(CC(O)COc1ccccc1)c(=O)n2C (configuration not stated)	i	i	i	i	i
CNC(=S)N1N=C(c2ccc(C)cc2)CC1c1cc(OC)ccc1OC (configuration not stated)	i	i	i	17*	i
Cn1cc(CNCC2CCCO2)c(-c2ccc(Oc3ccccc3)cc2)n1 (configuration not stated)	i	-7*	i	i	i

Screens: PubChem, Johns Hopkins Ion Channel Center
